High-throughput results from PubChem BioAssay.
Shown are actives, neighbours in structure and some others; about 2.5% of the full set was active somewhere.
SENP7 inh = blocks the human protease SENP7; recombinant SENP7, Z-RLRGG-aminoluciferin luminescence, 40 min; inhibition, % at 5 µM; hit rate 1.5% among 330,000; AID 434973;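 active = inhibition above about 50% at the single test dose, limit read from the data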;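 also: plate controls were DMSO with enzyme for no effect and no enzyme buffer wells for full effect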
SENP6 inh = inhibitors of human SENP6 protease; Q9GZR1; Recombinant SENP6 catalytic domain, aminoluciferin luminescence; inhibition, % at 10 µM; hit rate 1.8% among 330,000; AID 2599;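 active = inhibition above about 50% at the single tested dose, limit read from the data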;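 also: plate controls were DMSO wells with enzyme for no effect and DMSO wells lacking enzyme for full effect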
SENP8 block-1 = blocks human SENP8 cleavage of Nedd8 substrate; Q96LD8; hit rate 0.64% among 360,000; inhibition, % at 20 µM; recombinant SENP8, Nedd8 substrate fluorescence; in the data active = inhibition mostly above about 40%, no sharp cut-off; inactive = mostly below about 27%
Target sequence (Q96LD8 whole entry, looked up): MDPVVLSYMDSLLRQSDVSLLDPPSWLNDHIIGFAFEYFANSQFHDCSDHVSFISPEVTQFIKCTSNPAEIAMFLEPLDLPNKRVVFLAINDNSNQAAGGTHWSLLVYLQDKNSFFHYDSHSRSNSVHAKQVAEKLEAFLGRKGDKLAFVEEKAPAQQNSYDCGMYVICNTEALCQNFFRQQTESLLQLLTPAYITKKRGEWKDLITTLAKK
SENP1 FRET inh = blocks the human SENP1 SUMO protease catalytic domain; Q9P0U3; recombinant SENP1 catalytic domain, CyPet-SUMO1-YPet FRET cleavage; inhibition, % at 10 µM; hit rate 0.21% among 360,000; AID 624204;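 active = inhibition at least 30% at 10 µM, raw YFP signal under a set limit, fluorescence ratio 0.5 to 1.5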;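 also: 0% = enzyme with DMSO and 100% = no enzyme wells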
Target sequence (Q9P0U3 419-644 limits assumed): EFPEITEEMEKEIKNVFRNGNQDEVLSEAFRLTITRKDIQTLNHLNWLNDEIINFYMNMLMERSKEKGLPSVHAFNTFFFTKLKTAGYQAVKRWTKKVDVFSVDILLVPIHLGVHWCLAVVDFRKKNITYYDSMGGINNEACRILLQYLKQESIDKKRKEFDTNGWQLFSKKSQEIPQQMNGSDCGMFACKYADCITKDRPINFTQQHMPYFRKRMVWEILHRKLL
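Material – human SENP1 catalytic domain · Input – SENP1 enzyme, 20 pM final · Compound dosing – single concentration of 10 µM compound, 0.5% DMSO final · Timing – enzyme reaction for 50 min at room temperature, dark · Measured by – FRET fluorescence in CFP and YFP emission channels · Control set – no-enzyme wells low, DMSO-plus-enzyme wells high control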
SENP8 block-2 = blocks the human protease SENP8. Q96LD8. purified SENP8, Z-RLRGG-aminoluciferin cleavage, luminescence. inhibition, % at 10 µM. hit rate 1.2% among 330,000. AID 2540; in the data active = inhibition above about 50%
SENP8 confirm = confirmation of human SENP8 protease inhibitors | shares compounds with SENP7 inh | Recombinant SENP8, Z-RLRGG-aminoluciferin luminescence, 60 min | inhibition, % at 12.5 µM | hit rate 40% among 6,200 | AID 488912;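 active = mean inhibition across replicates above about 50%, limit read from the data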
SENP6 conf = human SENP6 inhibition, confirmed. shares compounds with SENP7 inh. recombinant SENP6, Z-RLRGG-aminoluciferin luminescence. inhibition, % at 12.5 µM. hit rate 58% among 6,200. AID 488915
SENP7 conf = human SENP7 inhibition, confirmed. shares compounds with SENP7 inh. recombinant SENP7, Z-RLRGG-aminoluciferin luminescence, 40 min. inhibition, % at 12.5 µM. hit rate 69% among 6,200
Casp3 select = caspase-3 inhibition (SENP selectivity assay) | shares compounds with SENP7 inh | purified caspase-3, Z-DEVD-aminoluciferin luminescence, 60 min | inhibition, % at 12.5 µM | hit rate 60% among 6,200 | AID 488918;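 active = mean inhibition above about 50%, limit read from the data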;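 also: plate controls were enzyme with DMSO for no effect and wells without caspase-3 for full effect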
Target sequence (P42574 28-227 limits assumed): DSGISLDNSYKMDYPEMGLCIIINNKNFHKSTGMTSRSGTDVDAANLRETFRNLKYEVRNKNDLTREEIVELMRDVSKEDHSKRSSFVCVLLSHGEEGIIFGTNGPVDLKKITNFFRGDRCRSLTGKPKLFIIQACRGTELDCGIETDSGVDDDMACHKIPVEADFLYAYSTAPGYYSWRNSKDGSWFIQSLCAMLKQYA
Luc interf = interferes with luciferase luminescence in SENP counter-screen. AID 488919. hit rate 39% among 6,200. Pre-incubated SENP8/Z-RLRGG-aminoluciferin, luciferase luminescence interference. inhibition, % at 12.5 µM. shares compounds with SENP7 inh;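 active = mean inhibition above about 50% when retested at one dose, limit read from the data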;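 also: plate controls were DMSO wells with completed reaction for no effect and substrate without enzyme for full effect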
* marks the source's active call; other numbers are inactive results; i = inactive; x = no result given.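 The calls were made as follows, unless noted: active = mean inhibition above about 50% in the one-dose retest (limit read from the data); inactive = the rest.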

SMILES	SENP7 inh	SENP6 inh	SENP8 block-1	SENP1 FRET inh	SENP8 block-2	SENP8 confirm	SENP6 conf	SENP7 conf	Casp3 select	Luc interf
Cc1ccccc1C(=O)Oc1ccc2ccc(O)cc2c1	59*	73*	2	0	59*	50	76*	84*	25	24
Cc1ccc(NC(=S)Nc2cccc3cnccc23)cc1C	15	65*	-212	-9	54*	12	20	8	0	-1
Cc1ccc2ccc(C3C(=O)c4ccccc4C3=O)nc2c1	-5	53*	28	15	52*	37	38	34	58*	4
O=C1/C(=C/c2cccs2)SC(=S)N1c1ccccc1	-3	-7	13	-2	-1	x	x	x	x	x
O=C(CCC1CCCCC1)NCc1cccnc1	7	2	12	1	0	x	x	x	x	x
Cc1cc(=O)[nH]c(SCCOc2ccc(OC(C)C)cc2)n1	89*	94*	7	-2	91*	91*	95*	100*	95*	58*
O=[N+]([O-])c1ccc(O)c(/C=N/NC(=S)Nc2ccc(Cl)cc2Cl)c1	57*	94*	28	-77	88*	77*	85*	55*	35	6
O=C(NCc1cccnc1)c1ccc(-c2cccc(Cl)c2Cl)o1	91*	8	-5	-11	2	-29	-16	-6	-4	-7
Cc1cc(C)cc(NS(=O)(=O)c2cccs2)c1	2	14	12	0	6	x	x	x	x	x
COc1cc(/C=C(\C#N)c2nc3ccccc3[nH]2)ccc1OC(=O)c1ccco1	73*	75*	-428	-28	83*	66*	67*	99*	86*	27
O=C(Nc1ccc2c(c1)OCO2)c1ccc(Cl)cc1Cl	72*	52*	12	1	55*	36	56*	86*	69*	64*
C/C(=N/NC(=O)c1cc(C2CC2)[nH]n1)c1cccs1	66*	30	30	3	46	64*	62*	88*	89*	71*
Cc1ccc(C(=O)Nc2ncc([N+](=O)[O-])s2)cc1	x	x	20	-56	x	x	x	x	x	x
COc1ccc(-c2nc3c(-c4ccccc4)cnn3cc2C)cc1F	9	16	15	-18	0	x	x	x	x	x
CCOC(=O)c1c(C)nc2c3ccccc3ccn12	78*	74*	0	2	53*	63*	60*	89*	74*	65*
CC1(C(=O)Nc2cccnc2)Cc2c(-c3cccc(C(F)(F)F)c3)ccnc2O1 (stereo unspecified)	x	x	14	-2	x	x	x	x	x	x
Oc1cccc2ccc(/C=C/c3ccccc3Br)nc12	70*	90*	-46	2	82*	72*	87*	91*	78*	66*
CN(C)C(=O)CN1CCN(Cc2nc(CC3CC3)no2)CC1	2	73*	13	-5	6	5	-2	-2	-3	0
COc1ccccc1NS(=O)(=O)c1cccc(-n2c(O)c(C=Nc3ccccc3C(=O)O)c3ccccc3c2=O)c1	6	52*	2	-68	21	41	38	37	18	4
COc1ccccc1/C=C/C(=O)OCC(=O)Nc1ccc2c(c1)OCCO2	2	-19	-118	1	-24	x	x	x	x	x
COc1cccc(NC(=O)c2ccc3c(c2)N(C)CCS3)c1	96*	91*	-466	-20	94*	95*	96*	100*	94*	96*
CC(CC(=O)Nc1ccc2c(c1)c(=O)n(C)n2-c1cccs1)c1ccccc1 (stereo unspecified)	x	x	-77	1	x	x	x	x	x	x
O=c1[nH]c2ccc(S(=O)(=O)N3CCN(c4ccc(F)cc4)CC3)cc2o1	1	14	4	4	55*	6	6	-7	-6	-2
CCOC(=O)c1cc2c(=O)c3ccccc3oc2nc1C	58*	58*	7	4	44	42	43	67*	74*	19
O=[N+]([O-])c1ccc(O)c(N=Cc2sc3ccccc3c2O)c1	x	x	-108	-48	x	x	x	x	x	x
SMILES	SENP7 inh	SENP6 inh	SENP8 block-1	SENP1 FRET inh	SENP8 block-2	SENP8 confirm	SENP6 conf	SENP7 conf	Casp3 select	Luc interf
CCOc1ccc(NS(=O)(=O)c2ccc(C(=O)N3CCCC(C)C3)cc2)cc1 (stereo unspecified)	-5	3	23	-1	11	x	x	x	x	x
Cc1[nH]nc(SCC(=O)N(C)c2ccccc2)c1[N+](=O)[O-]	-9	-28	21	1	-8	x	x	x	x	x
CNC(=O)/C(C#N)=c1\s/c(=C/C(=O)OC)c(=O)n1-c1ccccc1	-12	-12	8	1	-2	x	x	x	x	x
C(=N\Nc1nc2ccccc2[nH]1)/c1cccs1	62*	86*	-24	-1	59*	57*	54*	67*	52*	65*
CCOC(=O)c1c(NC(=O)COC(=O)C2CC2C)sc(C)c1C (stereo unspecified)	7	13	-10	0	1	x	x	x	x	x
COc1ccc(-c2nc3ccccc3s2)cc1O	100*	97*	i	-3	95*	98*	99*	102*	96*	98*
CN(C)c1ccc(N=Nc2ccccc2C(=O)OCC(=O)NC2CCCC2)cc1	5	7	26	3	0	x	x	x	x	x
O=C(Nc1nc2c(s1)CCCC2)c1ccc2ncsc2c1	12	29	-79	-148	28	x	x	x	x	x
CCCCn1c(N)c(N(CC(C)C)C(=O)C2CCN(S(=O)(=O)c3ccc(C)cc3C)CC2)c(=O)[nH]c1=O	-3	-17	0	0	-7	x	x	x	x	x
c1ccc(-c2nn3c(-c4ccccc4)nnc3s2)cc1	-2	1	3	-1	-6	x	x	x	x	x
Cc1ccc(NC(=S)Nc2cccc3cnccc23)cc1	70*	92*	-110	-5	87*	-3	25	4	7	9
O=C(/C=C/c1ccc(Cl)cc1Cl)NCc1ccncc1	-9	-29	7	2	-15	x	x	x	x	x
C(=C\c1ccccc1)/C=N/N1CCN(Cc2ccccc2)CC1	-1	-22	22	1	-4	x	x	x	x	x
O=C(Nc1ccccc1C(=O)NC(Cc1ccccc1)C(=O)NC1CCCCC1)c1ccccc1 (stereo unspecified)	-12	-7	17	0	7	x	x	x	x	x
Nc1nc(NCCO)nc(NC2CCCCC2)c1[N+](=O)[O-]	-11	-36	18	1	-13	x	x	x	x	x
C/C(=N/OC(=O)c1ccccc1Br)c1ccc(C)cc1	30	61*	6	2	44	28	31	72*	23	11
C/C(=N\NC(=O)c1cccc(Br)c1)c1ccccn1	-2	-14	19	1	-4	x	x	x	x	x
